Assay results: ChEMBL document CHEMBL1158608, “Hit-to-lead optimization of disubstituted oxadiazoles and tetrazoles as mGluR5 NAMs” (Bioorg Med Chem Lett, 2010)

Tests used:
[1] = molecular target: T1, Metabotropic glutamate receptor 5 (Rattus norvegicus, UniProt P31424); test: Displacement of [3H]-M-MPEP from mGluR5 in rat cerebrocortical membranes; assay type: cell membranes, Membrane
How it was run: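 Displacement run in duplicate or triplicate, with curves of at least six concentrations. IC50 was converted to Ki by Cheng-Prusoff, using Kd from a Scatchard plot.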

[2] = molecular target: T1, Metabotropic glutamate receptor 5; test: Allosteric modulation of mGluR5 in E17 rat neuronal cultures assessed as inhibition of (S)-3,5-dihydroxyphenylglycine-induced calcium level; assay type: functional
How it was run: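 Primary neocortical cultures from E17 rat embryos, grown at least 5 days, then loaded with the Ca2+ dye fluo-4/AM. Baseline and agonist-evoked fluorescence signals were recorded on a plate reader fluorometer.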

[3] = molecular target: Metabotropic glutamate receptor 5 (Homo sapiens, UniProt P41594); test: Binding affinity to human mGluR5
Sequence of Metabotropic glutamate receptor 5 (Homo sapiens, UniProt P41594) (P41594 whole entry): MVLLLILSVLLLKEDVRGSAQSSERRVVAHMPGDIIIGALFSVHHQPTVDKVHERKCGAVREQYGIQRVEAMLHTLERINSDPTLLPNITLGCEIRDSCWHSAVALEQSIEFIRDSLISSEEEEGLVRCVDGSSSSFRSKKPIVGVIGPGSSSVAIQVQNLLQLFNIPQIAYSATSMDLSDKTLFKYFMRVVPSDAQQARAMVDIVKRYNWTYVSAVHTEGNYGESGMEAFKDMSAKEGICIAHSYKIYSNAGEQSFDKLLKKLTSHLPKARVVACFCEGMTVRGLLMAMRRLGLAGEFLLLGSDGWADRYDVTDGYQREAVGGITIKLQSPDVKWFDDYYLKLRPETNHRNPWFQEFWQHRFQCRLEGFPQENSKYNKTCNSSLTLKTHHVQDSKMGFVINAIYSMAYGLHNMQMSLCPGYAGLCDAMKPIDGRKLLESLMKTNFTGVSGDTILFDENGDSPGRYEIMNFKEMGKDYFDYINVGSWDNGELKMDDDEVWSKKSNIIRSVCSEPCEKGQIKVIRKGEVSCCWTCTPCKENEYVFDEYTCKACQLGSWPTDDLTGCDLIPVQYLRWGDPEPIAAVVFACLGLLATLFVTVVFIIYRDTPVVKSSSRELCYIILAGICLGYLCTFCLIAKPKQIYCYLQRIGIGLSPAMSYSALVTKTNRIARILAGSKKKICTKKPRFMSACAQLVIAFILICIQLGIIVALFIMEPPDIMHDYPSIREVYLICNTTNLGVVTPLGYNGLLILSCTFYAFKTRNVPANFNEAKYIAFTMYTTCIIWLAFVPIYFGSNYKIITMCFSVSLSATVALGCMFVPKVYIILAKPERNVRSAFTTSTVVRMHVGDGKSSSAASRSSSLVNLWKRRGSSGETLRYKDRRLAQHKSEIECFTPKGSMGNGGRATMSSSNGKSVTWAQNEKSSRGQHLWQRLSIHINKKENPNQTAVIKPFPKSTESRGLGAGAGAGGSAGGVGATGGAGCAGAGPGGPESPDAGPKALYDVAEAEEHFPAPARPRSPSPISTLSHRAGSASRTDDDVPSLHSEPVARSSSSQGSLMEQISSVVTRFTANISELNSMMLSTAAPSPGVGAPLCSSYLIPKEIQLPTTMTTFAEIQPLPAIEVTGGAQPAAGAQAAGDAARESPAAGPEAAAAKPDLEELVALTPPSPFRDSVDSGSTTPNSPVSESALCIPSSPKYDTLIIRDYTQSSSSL
How it was run: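 Run in duplicate or triplicate, with concentration-displacement curves of at least six concentrations giving IC50. Ki derived by Cheng-Prusoff, using the radioligand Kd determined from a Scatchard plot.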

T1 sequence (P31424 whole entry): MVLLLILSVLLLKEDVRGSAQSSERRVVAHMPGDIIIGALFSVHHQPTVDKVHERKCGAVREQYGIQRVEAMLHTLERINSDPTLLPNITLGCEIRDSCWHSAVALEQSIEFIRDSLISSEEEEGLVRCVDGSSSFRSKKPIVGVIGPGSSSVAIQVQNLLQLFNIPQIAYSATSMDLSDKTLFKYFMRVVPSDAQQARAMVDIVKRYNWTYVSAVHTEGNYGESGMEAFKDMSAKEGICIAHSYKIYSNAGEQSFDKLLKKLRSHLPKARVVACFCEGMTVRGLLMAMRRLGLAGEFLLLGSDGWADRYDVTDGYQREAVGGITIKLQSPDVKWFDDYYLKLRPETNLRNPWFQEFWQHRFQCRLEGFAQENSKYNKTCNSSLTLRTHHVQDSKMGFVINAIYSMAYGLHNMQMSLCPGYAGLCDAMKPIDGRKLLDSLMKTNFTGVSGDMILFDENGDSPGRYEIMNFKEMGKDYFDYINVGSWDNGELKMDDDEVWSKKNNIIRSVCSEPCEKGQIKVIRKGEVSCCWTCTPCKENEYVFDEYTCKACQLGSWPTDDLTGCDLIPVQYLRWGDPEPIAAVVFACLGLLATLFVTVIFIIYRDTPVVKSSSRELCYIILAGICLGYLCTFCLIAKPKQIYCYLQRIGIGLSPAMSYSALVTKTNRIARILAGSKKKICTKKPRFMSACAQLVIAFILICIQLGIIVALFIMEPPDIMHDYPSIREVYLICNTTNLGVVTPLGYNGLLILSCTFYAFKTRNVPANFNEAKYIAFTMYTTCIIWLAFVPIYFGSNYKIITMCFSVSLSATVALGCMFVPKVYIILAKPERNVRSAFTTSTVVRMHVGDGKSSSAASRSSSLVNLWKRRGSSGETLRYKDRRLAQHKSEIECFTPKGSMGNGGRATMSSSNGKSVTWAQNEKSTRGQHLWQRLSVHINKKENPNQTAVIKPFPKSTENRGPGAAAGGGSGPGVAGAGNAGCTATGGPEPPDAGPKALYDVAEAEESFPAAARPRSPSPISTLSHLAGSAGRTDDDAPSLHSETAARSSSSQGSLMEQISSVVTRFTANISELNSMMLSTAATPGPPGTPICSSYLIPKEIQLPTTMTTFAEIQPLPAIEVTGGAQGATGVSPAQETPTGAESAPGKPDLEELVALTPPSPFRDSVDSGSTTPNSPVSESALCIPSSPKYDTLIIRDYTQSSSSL

O=C(C1CCC1)N1CCCC[C@@H]1c1nnn(-c2cccc(Cl)c2)n1
Ki [1]: 57.5 nM

O=C(C1CCC1)N1CCCC[C@H]1c1nnn(-c2cccc(Cl)c2)n1
Ki [1]: 741 nM

N#Cc1cccc(-c2noc(C3CCCCN3C(=O)c3cccs3)n2)c1 (racemic)
Ki [1]: 200 nM | IC50 [2]: 1740 nM

COc1cccc(-c2noc(C3CCCCN3C(=O)C3CCC3)n2)c1 (racemic)
Ki [1]: 182 nM | IC50 [2]: 501 nM

COCC(=O)N1CCCC1c1nc(-c2cccc(C)c2)no1 (racemic)
Ki [1]: 186 nM | IC50 [2]: 30200 nM

O=C(c1ccco1)N1CSCC1c1nc(-c2cccc(Cl)c2)no1 (racemic)
Ki [1]: 195 nM | IC50 [2]: 1050 nM

O=C(c1cccs1)N1CCCC1c1nc(-c2cccc(Cl)c2)no1 (racemic)
Ki [1]: 195 nM | IC50 [2]: 30200 nM

N#Cc1cccc(-n2nnc(C3CCCCN3C(=O)C3CCC3)n2)c1 (racemic)
Ki [1]: 229 nM

O=C(c1cccs1)N1CCCC(c2nnn(-c3cccc(Cl)c3)n2)C1 (racemic)
Ki [1]: 316 nM

O=C(c1ccc(Br)o1)N1CCCCC1c1nnn(-c2cccc(F)c2)n1 (racemic)
Ki [1]: 457 nM

Cc1cccc(-c2noc(C3CCCCN3C(=O)C3CCC3)n2)c1 (racemic)
Ki [1]: 126 nM | IC50 [2]: 490 nM

Cc1cccc(-c2noc(C3CCCN3C(=O)c3ccc(C)s3)n2)c1 (racemic)
Ki [1]: 145 nM | IC50 [2]: 1000 nM

Cc1cccc(-n2nnc(C3CCCCN3C(=O)C3CCC3)n2)c1 (racemic)
Ki [1]: 72.4 nM | IC50 [2]: 224 nM

O=C(C1CCCC1)N1CCCCC1c1nnn(-c2cccc(Cl)c2)n1 (racemic)
Ki [1]: 87.1 nM | IC50 [2]: 295 nM

Cc1ccc(C(=O)N2CSCC2c2nc(-c3cccc(Cl)c3)no2)s1 (racemic)
Ki [1]: 83.2 nM | IC50 [2]: 759 nM

Cc1ccc(C(=O)N2CCCC2c2nc(-c3cccc(Cl)c3)no2)s1 (racemic)
Ki [1]: 123 nM | IC50 [2]: 6610 nM

Cc1ccc(C(=O)N2CCCC2c2nnn(-c3cccc(Cl)c3)n2)s1 (racemic)
Ki [1]: 89.1 nM | IC50 [2]: 251 nM

Cc1cccc(-n2nnc(C3CCCCN3C(=O)C3CCCC3)n2)c1 (racemic)
Ki [1]: 102 nM

Cc1ccc(C(=O)N2CCCC2c2nnn(-c3cccc(Cl)c3)n2)o1 (racemic)
Ki [1]: 105 nM

O=C(c1ccco1)N1CCCCC1c1nnn(-c2cccc(Cl)c2)n1 (racemic)
Ki [1]: 126 nM

CC(C)C(=O)N1CCCCC1c1nnn(-c2cccc(Cl)c2)n1 (racemic)
Ki [1]: 138 nM

O=C(C1CCC1)N1CCCCC1c1nnn(-c2cccc(Cl)c2)n1 (racemic)
Ki [1]: 77.6 nM | IC50 [2]: 339 nM

CN1CC(=O)N=C1NC(=O)Nc1cccc(Cl)c1 [FENOBAM ANHYDROUS]
Ki [3]: 6.76 nM
